Compound activity deposited in PubChem BioAssay by several laboratories.
Only some compounds are listed: those with a hit (about 5.8% of all), similar ones and a draw of the others.
FAK inh – FAK (human) kinase inhibition | Q05397 | biochemical FAK kinase activity assay | inhibition, %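 (tested at 7 µM)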 | 97,000 compounds, 0.84% hits | AID 727; in the data active = inhibition above about 19%
PLK1 inh – PLK1 (human) kinase inhibition; P53350; recombinant PLK1 kinase, TR-FRET peptide phosphorylation; inhibition, % at 10 µM; 97,000 compounds, 0.53% hits;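 active = inhibition of 50% or more in the single-concentration screen; inactive = inhibition below 50%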
Target sequence (P53350 whole entry, looked up): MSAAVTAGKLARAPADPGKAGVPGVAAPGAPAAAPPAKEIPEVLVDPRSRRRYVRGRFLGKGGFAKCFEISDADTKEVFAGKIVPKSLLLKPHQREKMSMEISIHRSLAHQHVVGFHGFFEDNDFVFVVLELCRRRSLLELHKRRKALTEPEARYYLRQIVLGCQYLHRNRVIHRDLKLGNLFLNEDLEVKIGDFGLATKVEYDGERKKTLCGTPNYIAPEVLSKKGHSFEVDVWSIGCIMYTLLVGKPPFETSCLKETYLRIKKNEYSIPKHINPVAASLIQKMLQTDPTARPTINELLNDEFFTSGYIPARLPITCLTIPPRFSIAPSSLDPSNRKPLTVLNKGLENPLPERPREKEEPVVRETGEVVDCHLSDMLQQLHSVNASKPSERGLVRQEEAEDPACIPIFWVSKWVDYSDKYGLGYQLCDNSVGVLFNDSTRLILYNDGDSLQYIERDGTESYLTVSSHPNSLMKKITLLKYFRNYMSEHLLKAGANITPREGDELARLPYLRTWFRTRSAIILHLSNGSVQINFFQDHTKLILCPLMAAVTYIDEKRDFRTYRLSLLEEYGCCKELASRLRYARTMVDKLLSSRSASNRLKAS
Pyk2 oligo antag – Pyk2 (human) oligomerization antagonism. Q14289. Q293 cells, Pyk2 FERM NanoBiT luminescence; stronger effect = lower value. z-score (the deposit names both 25 µM and 10 µM). 99,000 compounds, 0.83% hits;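 active = Z-score of -3 or lower, scaled per plate to the spread of control and sample wells; inactive = z-score above -3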;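 note: negative z-score means lost luminescence so less FERM oligomerization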
Rev-RRE block – HIV Rev-RRE protein-RNA interaction inhibition; P05866; Rev peptide-RRE RNA binding, FRET; inhibition, % at 8 µM; 97,000 compounds, 0.79% hits; AID 704;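 active = inhibition above the screen-wide mean plus 3 SD, cut at about 35% in these data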
Target sequence (P05866 whole entry, looked up): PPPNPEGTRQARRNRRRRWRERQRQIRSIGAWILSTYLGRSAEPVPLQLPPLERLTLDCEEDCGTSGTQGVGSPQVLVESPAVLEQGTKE
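Test system: Cy5-tagged RRE RNA duplex with fluorescein-tagged Rev peptide | Read-out: % inhibition of FRET ratio versus controls | Probe or stimulus: Labelled Rev peptide | Incubation: 5 min RNA-compound premix plus 15 min binding step, 25 °C | Technique: FRET fluorescence readout | Benchmarks: DMSO low control, neomycin B high control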
Cav32 inh – inhibitors of human Cav3.2 T-type calcium channel. AID 449739. 100,000 compounds, 4% hits. B-score at 10 µM. O95180. Cav3.2-expressing cells, Fluo-4 calcium fluorescence FDSS; stronger effect = lower value;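 active = single-dose well whose peak fluorescence ratio is a statistical outlier from its plate by either plate-standardised score or position-corrected B-score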
Plk1 PBD FP – blocks phosphopeptide binding to human Plk1 polo box domain; P53350; Plk1 PBD phosphopeptide binding, fluorescence polarization; inhibition, %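 (tested at about 20 µM)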; 97,000 compounds, 0.13% hits; in the data active = inhibition above about 34%, passing the limit was not always enough
Of the large screens only hits and unclear results are named; the others gave an inactive call; [ ] = dose if it differs, or a comment.

CCC(=C(c1ccc(OC)cc1)c1ccc(OC)cc1)c1cn(CC(O)CN2CCN(C)CC2)c2ccccc12 (stereo unspecified)	none (no result: Pyk2 oligo antag, Cav32 inh)
COC(=O)C1=C(C)NC2=C(C(=O)CCC2)C1c1cn(Cc2ccc(Cl)cc2Cl)nc1-c1ccccc1 (stereo unspecified)	Cav32 inh -7.3
COc1ccc(-n2ccc(-c3nn(-c4cccc(C(F)(F)F)c4)ccc3=O)n2)cc1	Cav32 inh -4.4
CCOc1ccc(OCC)c(NC(=O)c2[nH]c(C)c(C(C)=O)c2C)c1	none
CC1(C(=O)N(CC(=O)NC2CCCC2)Cc2ccco2)CC(=O)N=C2C=CC=CN21 (stereo unspecified)	none
COc1ccc(/C=C/C(=O)OCC(=O)Nc2ccc(C)cc2)cc1S(=O)(=O)N1CCOCC1	none (no result: FAK inh, PLK1 inh, Rev-RRE block, Cav32 inh, Plk1 PBD FP)
COc1cc(C(=O)Nc2ccc(S(=O)(=O)N3CCc4ccccc43)cc2)cc(OC)c1OC	Cav32 inh -5.3
Cc1cc(C(=O)NCCCN2CCN(c3cc(Cl)ccc3C)CC2)n(-c2ccccc2)n1	Cav32 inh -4.7 (no result: Pyk2 oligo antag)
COc1ccc(Cc2nc(C(=O)NCc3ccccc3OC)cs2)cc1	Cav32 inh -6.7
CC(C)c1nc(SCC(=O)NCc2ccccc2)n[nH]1	none
N/C(Cc1ccc([N+](=O)[O-])cc1)=N\OC(=O)C(c1ccccc1)c1ccccc1	Cav32 inh -3.4
Cc1nn(C)c(C)c1S(=O)(=O)N1CCC(C(=O)NCC2COc3ccccc3O2)CC1 (stereo unspecified)	none (no result: Pyk2 oligo antag)
O=C(c1ccco1)N1c2ccccc2Sc2ccccc21	Cav32 inh -4.66
CCn1cc(C(=O)N2CCCCC2)c(=O)c2cc(S(=O)(=O)N3CCC(C)CC3)ccc21	PLK1 inh 50.1
Clc1ccc(OCCN2CCOCC2)cc1Cl	Cav32 inh -4
COc1cccc(NC(=S)N2CCN(C/C=C/c3ccccc3)CC2)c1	Cav32 inh -4.9
O=S(=O)(/C=C/c1ccccc1)Nc1ccc2c(c1)OCO2	Cav32 inh -7.4
Cn1nc(C(F)(F)F)c(/C=N/OC(=O)c2ccccc2Cl)c1SCc1ccccc1Cl	Cav32 inh -6.6
Clc1ccc(Cc2nc(-c3cccnc3)no2)cc1	none
CN(C)/C=N/C(=S)Nc1ccc(Br)cc1F	none
CN(C)c1ccc(C2NCC(CCl)O2)cc1 (stereo unspecified)	none
CCOC(=O)c1sc(NC(=O)C(CC)OC(=O)C(CC(C)C)NC(=O)c2ccccc2)nc1C (stereo unspecified)	Cav32 inh -4.04
CCOC(=O)C1=C(C)N(C)C(C)=C(C(=O)OCC)C1c1ccc(C(=O)OC)cc1	Cav32 inh -7
CCCC(=O)Nc1c(C)nn(C(=O)CCC)c1C	none
O=c1[nH]c(=O)n(-c2ccccc2)c2c1C(C(F)(F)F)(C(F)(F)F)N=C(CCC1CCCCC1)N2	Pyk2 oligo antag -3.6 (no result: FAK inh, PLK1 inh, Rev-RRE block, Cav32 inh, Plk1 PBD FP)
CCn1c(=O)cc(SCC(=O)NCCCN2CCN(c3ccccc3F)CC2)c2ccccc21	Cav32 inh -3.39
O=C(/C=C1\NCC2c3ccccc3CCN2C1=O)c1ccccc1 (stereo unspecified)	none
CN1C(=O)CCC1(O)c1ccccc1 (stereo unspecified)	none
CCC(=O)N(Cc1ccc(S(N)(=O)=O)cc1)C1CC(=O)N(c2ccc(OC)cc2)C1=O (stereo unspecified)	none
Cn1cnnc1SCc1ccc(C(=O)N=Nc2c(O)n(C)c3ccccc23)cc1	none (no result: FAK inh, PLK1 inh, Rev-RRE block, Cav32 inh, Plk1 PBD FP)
COC(=O)c1c(C)oc2ccc(N(C(=O)c3ccncc3)S(=O)(=O)c3ccccc3)cc12	Cav32 inh -4.05
O=C(CN1CCC(n2nnc3cc(F)ccc32)CC1)Nc1ccc2c(c1)CCC2	Cav32 inh -5.6
Clc1cccc(CSC2=NCCCN2)c1	none (no result: Pyk2 oligo antag)
O=C(N/N=C/c1ccc(Br)s1)c1ccccc1[N+](=O)[O-]	none
O=S(=O)(NC1CC2CCC1C2)c1ccc(Br)s1 (stereo unspecified)	Cav32 inh -4.9
Cc1ccc(NC(=O)c2cc3ccccc3o2)cc1S(=O)(=O)N(C)C	Pyk2 oligo antag -3.2
CCCCCOc1ccc(C(=O)NC(C(=O)O)C(C)C)cc1 (stereo unspecified)	none
COC(=O)c1sc(N2C(=O)C(O)=C(C(=O)c3ccc(C)o3)C2c2ccc(F)cc2)nc1C (stereo unspecified)	Cav32 inh -4.9
CC1CCc2cccc3c2N1c1cc(C#N)c(C#N)cc1O3 (stereo unspecified)	Rev-RRE block 40, Cav32 inh -3.6
Cn1c(SCc2cnc(-c3ccccc3)s2)nnc1C1COc2ccccc2O1 (stereo unspecified)	Cav32 inh -4.9
CCN1CCC2(CC1)C(C#N)=C(N)Oc1c2sc2nc(C)cc(C)c12	Rev-RRE block 66
COc1ccc(-n2nnnc2SCC(=O)Nc2nnn(C)n2)cc1	none
COc1ccc(Nc2nc3ccccc3nc2C)cc1	Cav32 inh -3.8
CS(=O)(=O)N(CC(=O)N1CCN(c2ccccc2)CC1)c1ccccc1Cl	none
O=C(CNS(=O)(=O)c1cccs1)N1CCc2ccccc2C1	none (no result: Cav32 inh)
c1coc(CNc2nc(N3CCCCC3)nc3ccccc23)c1	Cav32 inh -4.3 (no result: FAK inh, PLK1 inh, Rev-RRE block, Plk1 PBD FP)
Cc1ccc(C)n1-n1c(C)nc2sc3c(c2c1=O)CCCCC3	Cav32 inh -5.6
O=C(OCc1nc2ccccc2[nH]1)C12CC3CC(CC(C3)C1)C2	Cav32 inh -6.7
Cc1cc(NC(=O)C2COc3ccccc3O2)no1 (stereo unspecified)	none (no result: FAK inh, PLK1 inh, Pyk2 oligo antag, Rev-RRE block, Plk1 PBD FP)
COC(=O)c1cc(C#N)c(NCc2ccccc2)nc1C	none
CCC(C)N1C(=O)/C(=C/c2c(NCCCOC(C)C)nc3c(C)cccn3c2=O)SC1=S (stereo unspecified)	Pyk2 oligo antag -3.1, Rev-RRE block 126[fluorescence artefact?], Cav32 inh -5.1
CCCC(C)NC(=O)c1ccc2[nH]c3c(c2c1)CC(C)CC3 (stereo unspecified)	Cav32 inh -5
CCOc1ccc(-n2c(Cc3ccccc3)nnc2SCc2c(C)noc2C)cc1	Cav32 inh -4.3
CCN(CCCNC(=O)CCc1nc(-c2ccc(C)cc2)no1)c1cccc(C)c1	Cav32 inh -8.1
Cc1cnn(-c2ccc3nnc(-c4ccc(Cl)cc4)n3n2)c1	none
COc1cccc(C(CC(=O)Nc2cccc3ccccc23)NC(=O)c2ccccc2)c1 (stereo unspecified)	none
Cc1cc(C)n(-c2nnc3n2N=C(c2c[nH]c4ccccc24)CS3)n1	none
CSCc1nnc(NC(=O)c2ccc(S(=O)(=O)N(CC(C)C)CC(C)C)cc2)o1	Cav32 inh -6 (no result: Pyk2 oligo antag)
CC1(c2ccccc2)CC(C)(C)N(C(=O)C2CCCO2)c2ccccc21 (stereo unspecified)	Cav32 inh -4.5
Nc1nnc(-c2cc3ccccc3oc2=O)s1	none
Cc1ccccc1C(=O)N/N=C/c1ccc(OCC(=O)N2CCCCC2)cc1	none
O=C(NCCNC(=O)c1cc(OCC(F)(F)F)ccc1OCC(F)(F)F)Nc1ccc(Cl)cc1	Cav32 inh -4.1 (no result: Pyk2 oligo antag)
Cc1ccc2nc(-c3cccnc3SCC(=O)N3c4ccccc4CC3C)[nH]c2c1 (stereo unspecified)	Cav32 inh -4.4
C=CCOc1ccc2c(c1)C(=NO)c1cc(OCC=C)ccc1-2	none
COc1cccc(-c2nc(CS(=O)(=O)CC(=O)N3CCc4ccccc4C3)c(C)o2)c1	Cav32 inh -4.8 (no result: FAK inh, PLK1 inh, Pyk2 oligo antag, Rev-RRE block, Plk1 PBD FP)
